Measured values from PMC4138072 (Biochemistry, 2014).
“Also recorded” adds a separate entry of the source.

Legend:
human arginase I [1] = experiment: Isothermal titration calorimetry, human arginase I; format: binding; details: ITC Kd, human arginase I versus SmARG
human arginase I [2] = details: cited from earlier work
S. mansoni schistosomula = experiment: Helminth fluorescence bioassay; format: cell-based, Schistosoma mansoni; details: 100 μM, in vitro cocultivation
Outline: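 S. mansoni schistosomula were mechanically transformed and exposed to test compound at 100 μM final. Incubation was 24 h (also 72 h) at 37 °C in humidified 5% CO2. Viability was then scored by the helminth fluorescence bioassay, in duplicate.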

[3] = molecular target: T1, SmARG (S. mansoni arginase) (Schistosoma mansoni, UniProt Q6WVP6); experiment: Colorimetric arginase activity assay; format: biochemical; details: Figure S2b
T1 sequence (Q6WVP6 1-364): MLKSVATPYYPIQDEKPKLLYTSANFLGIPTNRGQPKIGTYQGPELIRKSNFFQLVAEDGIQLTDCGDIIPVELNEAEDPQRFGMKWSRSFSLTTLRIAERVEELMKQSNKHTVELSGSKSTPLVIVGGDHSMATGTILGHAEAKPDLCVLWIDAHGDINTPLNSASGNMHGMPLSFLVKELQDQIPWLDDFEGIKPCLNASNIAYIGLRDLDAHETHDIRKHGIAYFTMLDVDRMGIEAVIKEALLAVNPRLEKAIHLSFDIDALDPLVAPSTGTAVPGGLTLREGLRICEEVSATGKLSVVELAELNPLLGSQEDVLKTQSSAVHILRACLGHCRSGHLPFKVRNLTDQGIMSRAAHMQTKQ
Outline: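 Recombinant SmARG was expressed in E. coli BL21(DE3) and purified by Talon affinity then size exclusion into bicine pH 8.5 with 100 μM MnCl2. Reactions used 0.5–50 mM L-arginine in 50 mM EPPS pH 8.5 with 100 μM MnCl2, started with 1 μM enzyme at 21 °C and stopped after 1 min with acid/α-isonitrosopropiophenone. Samples were heated 1 h at 90 °C and urea read at A550. Ki came from a competitive-inhibition Michaelis–Menten fit, in triplicate.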

[4] = molecular target: T1, SmARG (S. mansoni arginase); experiment: Isothermal titration calorimetry of SmARG–inhibitor complexes; format: binding; details: ITC Kd

Structure (SMILES) | schistosomula viability or morphology (S. mansoni schistosomula; 24 h, 37 °C, absence of host) | schistosomula viability or morphology (S. mansoni schistosomula; 72 h (data not shown)) | enhancement of affinity compared with the parent SmARG–ABH complex [4] [fold] | other results
N[C@@H](CCCCB(O)O)C(=O)O [ABH, 2(S)-amino-6-boronohexanoic acid] | no significant difference; also recorded: do not affect parasite viability | no significant difference |  | tighter binding to human arginase I than to SmARG (human arginase I [1]): 260 fold; preferential inhibition of human arginase I compared with nor-NOHA (human arginase I [2]): at least 10 fold
Cl.O=C(O)CCP(CCC(=O)O)CCC(=O)O [TCEP, Tris(2-carboxyethyl)phosphine hydrochloride] |  |  |  | SmARG activity in the presence of reducing reagents [3]: severely attenuated
N[C@](CCCCB(O)O)(CCN1CCCCC1)C(=O)O [ABHPE, (R)-2-amino-6-borono-2-[2-(piperidin-1-yl)ethyl]hexanoic acid] |  |  | 2 | 
N=C(NO)NCC[C@H](N)C(=O)O [nor-NOHA, nor-N-hydroxy-L-arginine] | no significant difference; also recorded: do not affect parasite viability | no significant difference |  | more effective than ABH in binding to SmARG ([4]; N-hydroxyguanidinium moiety versus tetrahedral boronate anion of ABH): ~4 fold
N[C@@](CCCCB(O)O)(C(=O)O)C1CCN(Cc2ccc(Cl)c(Cl)c2)CC1 (racemic) [ABHDP, (R)-2-amino-6-borono-2-[1-(3,4-dichlorobenzyl)piperidin-4-yl]hexanoic acid] |  |  | 5 | 
